First the molecules themselves.
B1: tRNA (parent)
chain: GUUCCGUUGGCGUAAUGGUAACGCGUCUCCCUCCUAAGGAGAAGACUGCGGGUUCGAGUCCCGUACGGAACG

This sample holds only a part of the variants without activity. A value given as a limit tells only on which side of the number the result lay.

The variants in this series derive from B1. Put plainly: yeast fitness relative to wild type (ratio to wild type); higher = fitter; tRNA-Arg(CCU), competitive growth, 37 C, YPD. The gist of the method: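 For this measurement, the tRNA-Arg(CCU) gene was varied by chemical synthesis at a 3% per-site mutation rate across 69 sites, and each variant was placed at the native genomic locus in Saccharomyces cerevisiae. The pooled strains went through a 24-hour competition in YPD at 37°C in six parallel replicates, with amplicons from start and end populations read by 100-nucleotide paired-end sequencing. Darwinian fitness relative to wild type followed from the change in each genotype's frequency. Genotypes needed ≥ 100 starting reads, and estimates < 0.5 were set to 0.5.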
A20U C22G A40G C66U: the yeast fitness is at most 0.5.

Consider A15U C24U C27U C49U, for which the yeast fitness is at most 0.5.

For the variant C5A A42C U47A C49A G51U C61U G68A, the yeast fitness is at most 0.5.

Regarding C27G G48A U59G, the yeast fitness is at most 0.5.

As to G6C A21G C24G C31A G44A, the yeast fitness was at most 0.5.

Take A15C A42G C49A G56C G67U: the yeast fitness was at most 0.5.

For G9C C62U, the yeast fitness worked out at 0.814.

With C29A C34U A36U, the yeast fitness came out at 0.568.

A45G C62A A69C: the yeast fitness came to 0.595.

As for C5U A42U, the yeast fitness came to 0.838.

A15U A43C: the yeast fitness is 0.825.

Take C5U C55G A69U: the yeast fitness was at most 0.5.

On to U2G G9C A65C, for which the yeast fitness stood at 0.548.

U7C G48C C62U: the yeast fitness was 0.548.

As for G17C C22U C60G, the yeast fitness came to 0.719.

As to U2A U53G, the yeast fitness was at most 0.5.

On to U7A U8G A36U A43U, for which the yeast fitness is at most 0.5.

A45U U59C: the yeast fitness is 0.897.

For C27U C66U A69U, the yeast fitness was 0.779.

In the case of C31U G48C, the yeast fitness came to 1.

For the variant C34U G39C C66U, the yeast fitness was at most 0.5.

As to A14G G51A U54C, the yeast fitness is at most 0.5.

In the case of C31U A65C, the yeast fitness worked out at 0.926.

Turning to G41C A57U U64C, the yeast fitness was at most 0.5.

In the case of U35A A45C G56A, the yeast fitness is 0.636.

For the variant A14G C61U, the yeast fitness is 0.934.

Regarding C4A C29G C34G, the yeast fitness was 0.782.

On to G44A A57G G58A, for which the yeast fitness is 0.695.

On to U13A U16A C24G C33G, for which the yeast fitness is at most 0.5.

Consider C4A U19G A69C, for which the yeast fitness was 0.587.

On to U7G G12A G25A C33G C62U, for which the yeast fitness was at most 0.5.

Regarding G58C C66A, the yeast fitness was found to be 0.717.

Turning to C4U C22U, the yeast fitness came to 0.76.

For the variant C4U C11U C31G C46A G63C A65U, the yeast fitness is at most 0.5.

A14U C24G A36G C66U: the yeast fitness is at most 0.5.

Take C11A C27G A70C: the yeast fitness is at most 0.5.

Consider A15G G48C, for which the yeast fitness came out at 0.841.

For C31U A40G G48A A70U, the yeast fitness was found to be 0.533.

Turning to C4G U19A C27A, the yeast fitness turned out to be 0.741.

As for G12A C29G, the yeast fitness stood at 0.61.

On to U2A C4A U13C A42G C55G G67A, for which the yeast fitness was at most 0.5.

Take U8C G25A A36C A70G: the yeast fitness was 0.624.

Regarding A21U C27G U28C C30U U53G C61A, the yeast fitness worked out at 0.78.

As for C11G G25A C62U, the yeast fitness was at most 0.5.

For U35C G44C, the yeast fitness worked out at 0.88.

As to C5A C29A C30G C55U C61G A65C, the yeast fitness amounted to 0.554.

Take C5A U16G C27U C29U A36U G41A C49U C66U: the yeast fitness was at most 0.5.

Regarding G6A G48A, the yeast fitness was determined as 0.886.

Turning to C29G A40C A57C, the yeast fitness came to 0.551.

For U13C C31U A69U, the yeast fitness worked out at 0.835.

On to C24U A45U A65G, for which the yeast fitness is 0.623.

Take C4U C46A G67C: the yeast fitness is at most 0.5.

On to A14U G23C A70C, for which the yeast fitness amounted to 0.586.

On to G48U C61A, for which the yeast fitness was at most 0.5.

Consider U7A G12A C30U, for which the yeast fitness was at most 0.5.

On to G12C A15C U19A C34U C49A A65U, for which the yeast fitness is at most 0.5.

As for C31A G51C C55G A57U, the yeast fitness is at most 0.5.

In the case of A14C U53C, the yeast fitness was 0.713.

Turning to U3A A15G U19A U32C G41A G50A, the yeast fitness is at most 0.5.

On to G39A U53A A70G, for which the yeast fitness was at most 0.5.

Take G51A A57U A65U: the yeast fitness was at most 0.5.

Turning to U19C A20C C31G A65C, the yeast fitness is at most 0.5.

With G18A C34U A36G, the yeast fitness was 0.525.

Take U26C G39A U59A C60G C62U: the yeast fitness was at most 0.5.

As for C31G G41A G63U, the yeast fitness stood at 0.609.

With G6C A43C G50A A70U, the yeast fitness was determined as 0.519.

C4A A14G G63A: the yeast fitness was at most 0.5.

C4U G6A G25A U53A C66A: the yeast fitness is at most 0.5.

As for A21C C29A G52A C55G A57C A69C, the yeast fitness is at most 0.5.

For A15C A20C C33U C34U C61G, the yeast fitness is at most 0.5.

C29G G38C C49U A65U: the yeast fitness was at most 0.5.

Turning to C24G C29U G50A, the yeast fitness is at most 0.5.

With C34G A37C C62A, the yeast fitness was at most 0.5.

Turning to G6A C24G G39C C61U C66U, the yeast fitness is at most 0.5.

G44C G50C A70C: the yeast fitness was found to be 0.573.

Turning to C22U C31G C49U C66U G67A, the yeast fitness is 0.563.

Regarding G9C C55A, the yeast fitness was 0.631.

G10C C29G A37G: the yeast fitness is at most 0.5.

Turning to A20C C30G U53G C61G, the yeast fitness was 0.621.

In the case of C46G C60A G67U, the yeast fitness came out at 0.536.

With C11G C27U C33G G52A, the yeast fitness is at most 0.5.

As for C46U A69U A70G, the yeast fitness turned out to be 0.761.

For C22U C33G A65G, the yeast fitness is at most 0.5.

In the case of C11U C29A U59G, the yeast fitness was at most 0.5.

Consider C11G C62U G63A, for which the yeast fitness was at most 0.5.

With U7A A15U G67A, the yeast fitness was at most 0.5.

For the variant C11U A15C A21U C24A C33A C66A, the yeast fitness is at most 0.5.

G18A G68C: the yeast fitness is 0.662.

On to C5G G17A C33U A37C A65C, for which the yeast fitness was at most 0.5.

For the variant U3A U26A G58C G63A, the yeast fitness was at most 0.5.

On to A36G U64C, for which the yeast fitness came out at 0.78.

Regarding C46G C49G C62A, the yeast fitness came to 0.61.

In the case of C4U G9A C22G A42U, the yeast fitness stood at 0.546.

Regarding C11G C29A C31G C46A C60G, the yeast fitness was 0.614.

Consider U8G U26A A40G A43C C55G C60A, for which the yeast fitness was at most 0.5.

With C5G G17C A43U A69C, the yeast fitness was 0.596.

In the case of C11U C22U G38A U54C, the yeast fitness was at most 0.5.

In the case of U3C A14U, the yeast fitness stood at 0.639.

As to C29U G38C A45U U59C, the yeast fitness was 0.592.

With G12C C34U G44A G52A C55U, the yeast fitness is at most 0.5.

In the case of C29G C49A, the yeast fitness was 0.664.

In the case of A40G C49G U59G G67C, the yeast fitness was determined as 0.706.

As to U26C U28C C46G C62G G67U, the yeast fitness is at most 0.5.

As to A15C C29A G41A A43C, the yeast fitness was at most 0.5.

Consider U3C G17A U54C, for which the yeast fitness is at most 0.5.

Consider C11G C29U A36C A42G, for which the yeast fitness came to 0.718.

For the variant U2A C27U A36G, the yeast fitness amounted to 0.578.

For C29A C66A G68C, the yeast fitness was at most 0.5.

Turning to U8C C22U C27U G58C, the yeast fitness was at most 0.5.

With G18A C34G C55G A65U, the yeast fitness is at most 0.5.

For C5G A21C A45G G68A, the yeast fitness was at most 0.5.

As to C11G A15C G17A G18C, the yeast fitness is at most 0.5.

A69U A70G: the yeast fitness stood at 0.871.

Turning to C4U C24G C34A A45C G56A C61A A65C A69C A70G, the yeast fitness turned out to be 0.597.

Regarding G51A U54C, the yeast fitness was found to be 0.715.

In the case of G10C A14G U26A C49U A65U, the yeast fitness was at most 0.5.

For the variant A15U A43G G56C C60U, the yeast fitness was at most 0.5.

Turning to G12C A69C, the yeast fitness was 0.806.

For G12C A20C C31G U64A, the yeast fitness is at most 0.5.

Take G10A U54G: the yeast fitness was at most 0.5.

For the variant U2A C24U A45U G67A, the yeast fitness was at most 0.5.

For the variant U3A G25C U47A, the yeast fitness turned out to be 0.547.

Turning to U26C C46A U47G G50A C61A G67A, the yeast fitness is at most 0.5.

Consider U7C G38C C49A, for which the yeast fitness came to 0.618.

On to C30A A37U A40U C49U, for which the yeast fitness is at most 0.5.

For the variant A36U U53A, the yeast fitness was found to be 0.728.

For G25C C27A C66U, the yeast fitness was at most 0.5.

On to A21U G23A C49A, for which the yeast fitness is at most 0.5.

In the case of A36U C49G G50C, the yeast fitness was at most 0.5.

As for C11G G12C U54A C60A A69C, the yeast fitness was determined as 0.557.

As to C5G C22G A45G A65U, the yeast fitness is at most 0.5.

As to A15U C33G C62G C66U, the yeast fitness was at most 0.5.

C4U U8C: the yeast fitness came out at 0.942.

Turning to C4G C29A A57C, the yeast fitness came out at 0.717.

As to C11G G38C C49A, the yeast fitness came to 0.583.

In the case of C34A A57U U59A, the yeast fitness is at most 0.5.

For A15C G56C U59C, the yeast fitness is at most 0.5.

C5G U26C G51C A57U: the yeast fitness is at most 0.5.

In the case of A21C C31A C46A U54C, the yeast fitness was at most 0.5.

U7A A15G G23A G63C: the yeast fitness was 0.557.

As for C22U C24U U26A U47C, the yeast fitness was at most 0.5.

Take C30A C62G A70U: the yeast fitness stood at 0.547.

For A37G C46U C62G, the yeast fitness came out at 0.533.

As to C11U C24G C27G A65U, the yeast fitness was determined as 0.576.

In the case of C5G U19A A45C, the yeast fitness came to 0.779.

U7A G10A C33A A36C A69U: the yeast fitness was at most 0.5.

For U13A A42U C66U, the yeast fitness came to 0.704.

Turning to C27U C66A G68C, the yeast fitness is 0.543.

As for G48C C61G A65U, the yeast fitness was at most 0.5.

For C24U C34U C61U, the yeast fitness was 0.545.

Consider A20G G44A C62U, for which the yeast fitness was determined as 0.628.

As for U26A A40U C61U, the yeast fitness came out at 0.656.

U26A A43G A69C: the yeast fitness was determined as 0.649.

Consider A45G G58A U64A, for which the yeast fitness turned out to be 0.71.

As for U3C A14G C30U A45C C46G A69C, the yeast fitness was at most 0.5.

For U8C A21G A42G, the yeast fitness came to 0.675.

U7C A37C C61G: the yeast fitness was at most 0.5.

Consider U3C G6A G18C C30U C31U G48A C55G A65U, for which the yeast fitness is at most 0.5.

On to U2G A20G C46A, for which the yeast fitness came to 0.618.

Consider C11A G41A A45U C55A, for which the yeast fitness was at most 0.5.

Regarding U7C G12A A45C C49U C61G A65C, the yeast fitness was at most 0.5.

Take G17A G56A C66U: the yeast fitness was 0.678.

On to U2G A14C A42C, for which the yeast fitness was at most 0.5.

In the case of G44A C55U U64A A69C, the yeast fitness was at most 0.5.

Regarding C27A G44C G50C, the yeast fitness was 0.639.

For the variant C29U A42U A43U C55G C62G, the yeast fitness was at most 0.5.

Regarding U8C C22U, the yeast fitness was found to be 0.768.

For the origin of these results see the RNAGym collection of RNA variant scans (doi:10.1126/science.aae0568).
